# Bioassay records (PubChem BioAssay)
# GPR7 antag – GPR7 receptor antagonists, primary screen, cell-based, fluorescence, single concentration; Neuropeptides B/W receptor type 1 (Homo sapiens), P48145; GPR7-expressing cells, fluorescence antagonist assay; inhibition, % at 4.4 µM; actives 1.1% (n = 290,000); in the data active = inhibition above about 16%, passing the limit was not always enough;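 also: cells stimulated with the agonist NPW; 0% = agonist with vehicle and 100% = vehicle without agonist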
# Target sequence (P48145 whole entry, looked up): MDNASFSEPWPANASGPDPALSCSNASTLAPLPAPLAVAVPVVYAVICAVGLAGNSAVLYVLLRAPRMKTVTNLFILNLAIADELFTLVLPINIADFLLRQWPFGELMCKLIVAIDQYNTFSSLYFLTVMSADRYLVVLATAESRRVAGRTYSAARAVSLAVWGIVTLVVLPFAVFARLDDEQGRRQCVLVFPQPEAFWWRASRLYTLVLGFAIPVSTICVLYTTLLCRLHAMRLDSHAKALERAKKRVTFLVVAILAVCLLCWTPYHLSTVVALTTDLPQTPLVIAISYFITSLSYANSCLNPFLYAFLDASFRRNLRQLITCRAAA
# OX1R antag-1 – OX1R (HCRTR1) antagonists, primary screen, fluorescence, CHO/OX1R cells, Fluo-8 calcium, orexin A | actives 0.43% (n = 330,000) | Orexin/Hypocretin receptor type 1 (Homo sapiens), O43613 | AID 434989, 2010 | Fluo-8 calcium fluorescence | inhibition, % at 5 µM;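 active = inhibition above its plate's threshold, mean inhibition of all tested compounds on the plate plus 3 SD, cut at about 37% in these data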;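 also: 0% = orexin A challenge wells and 100% = SB-334867-A antagonist wells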
# OX1R antag-2 – antagonists of human orexin 1 receptor (OX1R); Orexin/Hypocretin receptor type 1 (Homo sapiens), O43613; OX1R-expressing cells, FRET antagonist read-out; inhibition, % at 6.6 µM; actives 1.8% (n = 330,000); AID 485270, 2010; in the data active = inhibition mostly above about 38%, no sharp cut-off; inactive = mostly below about 40%;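 also: 0% = agonist challenge alone and 100% = reference antagonist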
# GalR3 antagonist – GalR3 antagonists in HEK293 cells, primary screen, cell-based, fluorescence readout; inhibition, % at 3 µM; AID 651719, 2012; HEK293 GalR3-CNG cAMP membrane potential fluorescence; galR3 body fused to GalR1 C-terminus; actives 0.44% (n = 360,000);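 active = inhibition above the screen-wide average plus 3 SD, cut at about 13% in these data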;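 also: forskolin and galanin both at EC90 stimulate the cells; cAMP rise reported by CNG channel membrane potential dye signal; 0% = forskolin plus galanin with DMSO and 100% = forskolin alone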
# CHO parental Ca – ATP-evoked calcium signal inhibitors, parental CHO, primary screen, counter-screen for OX1R antagonist project, cell-based, fluorescence, Fluo-8 calcium dye | inhibition, % at 5.6 µM | actives 0.63% (n = 330,000) | parental CHO-K1, ATP-induced calcium, Fluo-8 fluorescence;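 active = inhibition above that plate's mean sample inhibition plus 3 SD, cut at about 26% in these data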;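 also: 0% = ATP-challenged DMSO wells and 100% = DMSO wells without ATP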
#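 Assay system: parental CHO cells; Read-out basis: percent inhibition of ATP-evoked calcium rise, normalized to controls; Benchmarks: ATP and no-ATP DMSO wells; Compound dosing: single nominal dose of 5.6 µM per compound; Signal: Fluo-8 calcium dye fluorescence; Also added: ATP as calcium-mobilizing challenge; Repeats: singlicate.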
# * = called active by the depositor; . = not tested or not shown. Sampled rows, rich in hits. Any-hit rate of the full collection: about 3.1%.
SMILES,GPR7 antag,OX1R antag-1,OX1R antag-2,GalR3 antagonist,CHO parental Ca
Cc1ccsc1C(=O)OCC(=O)Nc1cccc(S(=O)(=O)N2CCCCC2)c1,.,.,.,0,.
COc1ccccc1OCC(=O)NNC(=O)Nc1ccc(Cl)cc1,11,-42,16,-4,-5
COc1ccc(Cl)cc1C(=O)N(Cc1nc(-c2cccc(C)c2)no1)C(C)C,-17,-23,29,-2,47*
O=C(CCc1ccccc1)Nc1cccc(NC(=O)CCc2ccccc2)c1,2,19,48*,-3,-29
Cc1cccnc1CN1CCN(C(=O)c2cc(COc3ccc4ncccc4c3)on2)CC1,-9,49*,53,5,60*
CCCCc1c(-c2ccccc2OC)ncn1C1CCCC1,.,.,.,-10,.
COc1ccccc1OCCNC(=O)C1CC(=O)N(c2ccc3c(c2)OCCO3)C1 (stereo not given),.,-18,20,2,1
O=C(CCS(=O)(=O)c1ccc(Br)cc1)N1CCCCCC1,-12,-9,1,-2,3
COc1ccc(S(=O)(=O)Nc2ccc(O)c3ccccc23)cc1,-10,-15,43*,-6,-9
O=c1nc2n(c3ccc([N+](=O)[O-])cc13)CCCCC2,-3,0,59*,-7,-3
O/N=C(\c1ccccc1)c1nccc2ccccc12,-19,1,8,0,1
OCCC1CN(CC2CCCCC2)CCN1CC1CCCCC1 (stereo not given),13,-13,14,-10,-11
CC(/C=N/NC(=O)c1ccc(Br)cc1)=C\c1ccccc1,-9,1,9,-4,66*
Cc1cc(CNC(=O)Cc2c(F)cccc2Cl)nn1C,19*,2,-2,.,-6
CCc1ccc(CNC(=O)C2CC(=O)N(C3CCCC3)C2)cc1 (stereo not given),-3,-24,11,-6,-25
CCN(CC(=O)Nc1c(F)cccc1F)C(=O)CCc1nc2ccccc2c(=O)[nH]1,.,8,28,-1,-1
CC(=O)Nc1ccc(SCC(=O)Nc2oc(C)c3c(C)n[nH]c(=O)c23)cc1,.,-2,33,-5,11
Clc1ccsc1-c1csc(-c2cccnc2)n1,-5,17,71*,-2,-18
Cc1noc(C)c1NC(=O)Nc1cccc2c1O[C@H](CN(C)C(=O)NC(C)C)[C@@H](C)CN([C@H](C)CO)C2=O,.,-1,-1,-3,11
CC1CCN(S(=O)(=O)c2ccc(NC(=O)CNC3CCCCC3)cc2)CC1,-1,-12,4,-7,-11
Oc1ccc(/C=N/NC(=S)NCc2ccco2)cc1,11,-11,-7,2,-7
CCOC(=O)C1CCCN(S(=O)(=O)c2ccc(S(=O)(=O)N3CCCC3)cc2)C1 (stereo not given),.,10,36,-6,37*
Cc1ccc(C)c(S(=O)(=O)N2CCCOC2CNC(=O)C(=O)NCCc2ccccc2)c1 (stereo not given),-5,-1,54*,-2,-15
Cc1cccc(Nc2nc(-c3ccccn3)cs2)n1,-3,20,66*,-4,-5
COc1ccc2c(c1)CSC(c1ccccc1)C2=O (stereo not given),.,.,.,-3,.
O=C(NCC(c1cccs1)N1CCOCC1)c1cc(-c2ccc(F)cc2)nc2ccccc12 (stereo not given),20*,-26,13,0,-22
CC(C)(C)C(O)CN1CCCC1 (stereo not given),8,-6,22,-3,-5
COc1cccc(N2CCN(c3ccc(N4C(=O)CCC4=O)cc3[N+](=O)[O-])CC2)c1,-3,28,38,-7,33*
COc1cccc2c(=O)cc(C)n(CC(=O)Nc3ccc(C)c(C)c3)c12,15,-1,49*,-7,47*
COc1cc2[nH]c(=O)n3nc(-c4ccccc4)nc3c2cc1OC,3,1,37*,.,-8
